# Screening data (PubChem)
# TRPC4 agonist: activators of mouse TRPC4 channel | 310,000 compounds, 0.49% hits | HEK293 TRPC4beta/mu-opioid, Fluo4 calcium fluorescence; hits give high values | B-score at 10 µM | AID 2237;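 active = B-score above 5 SD of library B-scores, and initial fluorescence ratio not above library mean plus 5 SD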;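 also: positive B-score marks a calcium rise read as TRPC4 activation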
# Target sequence (Q9QUQ5 whole entry, looked up): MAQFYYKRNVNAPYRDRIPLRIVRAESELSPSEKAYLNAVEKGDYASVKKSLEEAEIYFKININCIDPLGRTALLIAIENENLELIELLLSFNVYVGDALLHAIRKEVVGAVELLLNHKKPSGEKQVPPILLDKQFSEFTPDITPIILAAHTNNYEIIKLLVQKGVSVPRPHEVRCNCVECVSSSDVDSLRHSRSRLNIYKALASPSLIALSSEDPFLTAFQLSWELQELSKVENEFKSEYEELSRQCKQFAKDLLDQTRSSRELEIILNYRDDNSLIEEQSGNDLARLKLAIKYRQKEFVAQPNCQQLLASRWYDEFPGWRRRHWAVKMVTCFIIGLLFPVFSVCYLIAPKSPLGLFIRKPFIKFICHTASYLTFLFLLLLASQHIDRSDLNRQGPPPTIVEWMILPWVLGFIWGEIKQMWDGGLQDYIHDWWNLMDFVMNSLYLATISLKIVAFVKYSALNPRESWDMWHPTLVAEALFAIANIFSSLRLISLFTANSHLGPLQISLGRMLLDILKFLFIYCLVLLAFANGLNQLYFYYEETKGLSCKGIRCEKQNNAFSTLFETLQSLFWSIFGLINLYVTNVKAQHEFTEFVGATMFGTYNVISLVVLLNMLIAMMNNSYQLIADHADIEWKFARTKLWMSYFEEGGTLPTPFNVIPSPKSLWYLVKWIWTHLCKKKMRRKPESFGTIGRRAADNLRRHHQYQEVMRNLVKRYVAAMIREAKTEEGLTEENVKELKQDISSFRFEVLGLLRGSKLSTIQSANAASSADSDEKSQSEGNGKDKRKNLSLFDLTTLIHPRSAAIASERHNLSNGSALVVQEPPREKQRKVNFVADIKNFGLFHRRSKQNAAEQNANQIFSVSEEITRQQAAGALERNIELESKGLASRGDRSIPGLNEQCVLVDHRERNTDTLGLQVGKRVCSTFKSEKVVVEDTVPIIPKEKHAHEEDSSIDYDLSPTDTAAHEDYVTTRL
#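 system = HEK293 cells stably co-expressing mouse TRPC4beta and mu-opioid receptor | schedule = Fluo4 dye loading 45 min at room temperature, 110 s recording | measure = B-scored integrated calcium fluorescence ratio | signal = Fluo4 calcium-sensitive dye fluorescence, kinetic, 1 Hz baseline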
# TRPC6 act: activators of mouse TRPC6 channel. HEK293-TRPC6 membrane potential dye fluorescence; hits give high values. B-score at 10 µM. 310,000 compounds, 0.13% hits. AID 2550;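 active = B-score of the integrated fluorescence ratio above library mean plus 3 SD, and starting fluorescence ratio within library mean plus 5 SD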;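 also: higher score means more depolarization so channel activation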
# TRPC4 inh: blocks the mouse TRPC4 cation channel | HEK293 TRPC4beta/mu-opioid, DAMGO-evoked Fluo4 calcium flux; hits give low values | AID 2247 | B-score at 10 µM | 300,000 compounds, 0.39% hits | Q9QUQ5;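 active = B-score over 3 SD under the library average, no early fluorescence shift, positive overall ratio signal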
#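 Signal: kinetic Fluo4 fluorescence imaging of calcium influx. Material: stable TRPC4beta/mu-opioid receptor HEK293 cells. Probe or stimulus: DAMGO in two steps, submaximal then maximal.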
# TRPC6 inhibitor: blocks the mouse TRPC6 cation channel; 310,000 compounds, 1.1% hits; B-score at 10 µM; HEK293-TRPC6, membrane potential dye, ACh-evoked depolarization; hits give low values; Q61143;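 active = B-score under library mean minus 3 SD, initial fluorescence not abnormally high, positive integrated signal ratio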;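 also: B-score derived from integrated fluorescence ratio over the kinetic read; more negative B-score means stronger inhibition of depolarization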
# TRPC4 PAM: TRPC4 (mouse) allosteric potentiation; Q9QUQ5; HEK293 TRPC4beta/mu-opioid, DAMGO EC20, Fluo-4 Ca2+ flux; hits give high values; B-score at 10 µM; 310,000 compounds, 0.42% hits;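 active = B-score of calcium response area above 5 SD of library B-scores, with initial fluorescence ratio within 5 SD of library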;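 also: B-score of integrated fluorescence ratio over time as area under calcium response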
# TRPC4 spec 2: second selectivity test of TRPC6 inhibitors: effect on mouse TRPC4; shares compounds with TRPC6 inhibitor; HEK293 TRPC4/MOR, membrane potential dye fluorescence; channel activated by saturating DAMGO dose; inhibition, % at 10 µM; 920 compounds, 42% hits; AID 2776;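 active = compounds whose fluorescence signal differed from control wells by over 3 SD, either direction, in both duplicate plates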
# TRPC4 spec: tests whether TRPC6 inhibitors also affect mouse TRPC4; 920 compounds, 61% hits; activity change, negative = inhibition, % at 10 µM; shares compounds with TRPC6 inhibitor; HEK293 TRPC4/mu-opioid, membrane potential fluorescence;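 active = rise or fall in signal beyond 3 SD of buffer-only wells in both replicate plates, either sign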;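 also: integrated kinetic ratio of fluorescence range over baseline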
# HEK293 MPD ctr 2-1: second check of TRPC6 inhibitor effects in parental HEK293 cells; shares compounds with TRPC6 inhibitor; parental HEK293 membrane potential dye fluorescence; maximal acetylcholine challenge after compound addition; signal change vs control, % at 10 µM; 920 compounds, 31% hits; AID 2779;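 active = membrane potential signal moving either way by over 3 SD of the maximum-effect control, in both duplicate plates, meaning non-specific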
# HEK293 MPD ctr-1: counter-screen for TRPC6 inhibitors: effect in parental HEK293 cells | membrane potential signal change, % at 10 µM | shares compounds with TRPC6 inhibitor | 920 compounds, 60% hits | parental HEK293 membrane potential dye fluorescence;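 active = membrane potential signal shifting up or down by more than 3 SD of buffer-only wells, on both duplicate plates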
# HEK293 MPD ctr-2: counter-screen for TRPC6 modulators: effect in parental HEK293 cells; shares compounds with TRPC6 inhibitor; membrane potential dye fluorescence; membrane potential signal change, % at 10 µM; 2,400 compounds, 51% hits;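 active = membrane potential signal moves up or down beyond 5 SD from buffer-only wells, on both duplicate plates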
# HEK293 MPD ctr 2-2: second check of TRPC6 modulator effects in parental HEK293 cells | shares compounds with TRPC6 inhibitor | 2,400 compounds, 14% hits | inhibition, % at 10 µM | membrane potential dye fluorescence; after compound, maximal acetylcholine stimulation;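 active = membrane potential signal drops by more than 5 SD from the mean control signal, in both duplicate plates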;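 also: plate controls were acetylcholine ECmax control wells for no effect and buffer only wells for full effect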
# TRPC4/MOR mod: mouse TRPC4 off-target activity of TRPC6 modulators | shares compounds with TRPC6 inhibitor | percent change from control (negative = decrease, positive = increase), % at 10 µM | HEK293 TRPC4/mu-opioid, membrane potential fluorescence | 2,400 compounds, 69% hits;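 active = membrane potential signal moved up or down beyond 5 SD of buffer control wells, in both duplicate plates, actives on both sides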;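 also: plate controls were assay buffer wells for no effect and DAMGO maximal-effect wells for full effect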
# TRPC4/MOR inh 2: second selectivity test of TRPC6 modulators against mouse TRPC4 | 2,400 compounds, 55% hits | shares compounds with TRPC6 inhibitor | AID 488928 | inhibition, % at 10 µM | HEK293 TRPC4/mu-opioid, membrane potential dye fluorescence; stimulated with maximal-effect DAMGO;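 active = drop in membrane potential signal beyond 5 SD of the control wells in both duplicate plates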;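 also: TRPC4 counter screen for TRPC6 hits run under conditions tuned for TRPC6 not TRPC4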
# TRPC6 inh conf: confirmation of mouse TRPC6 inhibitors. shares compounds with TRPC6 inhibitor. HEK293-TRPC6, membrane potential dye, ACh-evoked depolarization. inhibition, % at 10 µM. 3,300 compounds, 43% hits. AID 488960;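 active = fluorescence ratio falls more than 5 SD below the full-stimulation control mean, in both duplicate runs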;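 also: integrated fluorescence ratio of peak minus minimum over baseline after agonist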
# TRPC6 act confirm: confirmation of mouse TRPC6 activators. shares compounds with TRPC6 inhibitor. HEK293-TRPC6 membrane potential dye fluorescence, FDSS. activation, % at 10 µM. 2,800 compounds, 11% hits. AID 488961;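 active = ratio signal rise beyond 5 SD above unstimulated control wells' mean, seen in both duplicate runs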;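 also: plate controls were buffer EC0 wells for no effect and acetylcholine ECmax response for full effect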
# An asterisk follows results filed as active; i = inactive; nt = no result given; + = active, no number. Sampled rows, rich in hits. Any-hit rate of the full collection: about 2.3%.
SMILES,TRPC4 agonist,TRPC6 act,TRPC4 inh,TRPC6 inhibitor,TRPC4 PAM,HEK293 MPD ctr-2,HEK293 MPD ctr 2-2,TRPC4/MOR mod,TRPC4/MOR inh 2,TRPC6 inh conf,TRPC6 act confirm,others
CCc1ccccc1NS(=O)(=O)c1ccc2c(c1)NC(=O)CC(=O)N2,i,i,i,-9.36*,i,nt,nt,nt,nt,i,i,TRPC4 spec 2=i;TRPC4 spec=i;HEK293 MPD ctr 2-1=i;HEK293 MPD ctr-1=i
CCc1ccc(/C=C2\SC(=S)N(CCCC(=O)Nc3ccccn3)C2=O)cc1,i,i,i,i,i,nt,nt,nt,nt,nt,nt,
O=[N+]([O-])c1ccc(N=Nc2c(Cl)cc(O)cc2Cl)cc1,i,i,i,-9.64*,i,nt,nt,nt,nt,114.1%*,i,TRPC4 spec 2=27.0%*;TRPC4 spec=5.7%*;HEK293 MPD ctr 2-1=-26.0%*;HEK293 MPD ctr-1=i
CC1=Nc2ccccc2/C1=C/c1sc(=S)n(-c2cccc(C(=O)O)c2)c1O,44*,55.7*,i,i,11*,+,i,212.0%*,i,i,314.0%*,
CCCCCNc1nc2sc3c(c2c(=O)n1-c1cccc(Cl)c1)CCN(C)C3,i,i,i,-5.45*,i,i,i,i,68.5%*,45.0%*,i,
Clc1ccc(C(c2ccccc2)N2CCNCC2)cc1 (stereo not given),i,i,i,-7.79*,i,nt,nt,nt,nt,i,i,TRPC4 spec 2=61.0%*;TRPC4 spec=i;HEK293 MPD ctr 2-1=i;HEK293 MPD ctr-1=i
O=[N+]([O-])c1cccc(OCCCN2CCC(Cc3ccccc3)CC2)c1,i,i,i,-7.11*,i,nt,nt,nt,nt,88.4%*,i,TRPC4 spec 2=15.5%*;TRPC4 spec=-11.7%*;HEK293 MPD ctr 2-1=i;HEK293 MPD ctr-1=-223.5%*
CCn1c(SCC(=O)O)nnc1-c1cccnc1,i,i,i,i,i,nt,nt,nt,nt,nt,nt,
O=C(OCc1nnc(-c2ccccc2)o1)c1ccc2c(c1)OCCO2,i,i,i,-5.75*,i,i,i,12.5%*,i,i,nt,
CN(C)/C=C1\Cc2ccccc2C1=O,i,i,i,i,i,nt,nt,nt,nt,nt,nt,
CC(O)CSc1nc2c(c(=O)[nH]c(=O)n2C)n1CC(O)COc1ccccc1 (stereo not given),i,i,i,i,i,nt,nt,nt,nt,nt,nt,
Cc1ccc(C)c(Nc2nc(N)c3ccccc3n2)c1,i,i,i,-15.9*,i,nt,nt,nt,nt,89.6%*,i,TRPC4 spec 2=18.5%*;TRPC4 spec=-30.3%*;HEK293 MPD ctr 2-1=-3.0%*;HEK293 MPD ctr-1=-269.0%*
Cc1cccc2sc(N3CCN(C(=O)c4cccs4)CC3)nc12,i,i,i,-5.43*,i,i,i,14.0%*,32.5%*,47.0%*,nt,
O=c1cc(-c2ccccc2)c2cc(Cl)c(O)c(CN3CCOCC3)c2o1,i,i,i,i,i,nt,nt,nt,nt,nt,nt,
O=C(O)c1ccc(N=C2NC(=O)C(CO)(CO)S2)cc1,i,i,i,i,i,nt,nt,nt,nt,nt,nt,
CCN(CC)c1ccc(C(=O)OCC(=O)Nc2sccc2C#N)cc1,i,i,i,i,i,nt,nt,nt,nt,nt,nt,
O=C1S/C(=C\c2ccc(N3CCOCC3)o2)C(=O)N1c1ccccc1,i,i,i,i,i,nt,nt,nt,nt,nt,nt,
CCc1ccc(C(=O)CSc2nc3cc(S(=O)(=O)N4CCOCC4)ccc3n2CC)cc1,i,i,i,i,i,nt,nt,nt,nt,nt,nt,
CCN(CC)CCNc1cc(C)nc2c1C(=O)C(=O)C=C2N1CCCCC1,i,i,i,-7.46*,i,-273.5%*,i,-46.5%*,39.0%*,i,i,
CC1(C)Cc2c(cnn2-c2ccc(F)cc2)C(NC(=O)CCc2ccncc2)C1 (stereo not given),i,i,i,i,i,nt,nt,nt,nt,nt,nt,
O=C(Nc1ccc(O)cc1)/C(=C\C=C\c1ccccc1)NC(=O)c1ccccc1,i,i,i,-5.63*,i,i,i,i,37.0%*,i,i,
COc1ccc(C(C(=O)NC2CCCCC2)N(Cc2ccco2)C(=O)c2snc(C(N)=O)c2N)cc1 (stereo not given),i,i,i,i,i,nt,nt,nt,nt,nt,nt,
CCC(CC)c1nnc(NC(=O)c2cc(C(=O)OC)cc([N+](=O)[O-])c2)s1,i,i,i,i,i,nt,nt,nt,nt,nt,nt,
COc1ccc(-c2csc(N(CCCN(C)C)C(=O)c3cc(OC)c(OC)c(OC)c3)n2)cc1,i,i,i,-5.68*,i,i,i,i,66.5%*,i,i,
C=CCn1c(O)c(N=NC(=O)CNC(=O)c2ccco2)c2ccccc21,i,i,i,i,i,nt,nt,nt,nt,nt,nt,
SMILES,TRPC4 agonist,TRPC6 act,TRPC4 inh,TRPC6 inhibitor,TRPC4 PAM,HEK293 MPD ctr-2,HEK293 MPD ctr 2-2,TRPC4/MOR mod,TRPC4/MOR inh 2,TRPC6 inh conf,TRPC6 act confirm,others
O=C(O)c1cn(-c2ccccc2)nc1-c1cccnc1,i,i,i,i,i,nt,nt,nt,nt,nt,nt,
COC(=O)CC1C(=O)NCCN1C(=S)NC(=O)c1sc2ccccc2c1Cl (stereo not given),i,i,i,i,i,nt,nt,nt,nt,nt,nt,
COc1ccc(C(=O)NNC(=S)NC(=O)c2cccnc2)cc1,i,i,i,i,i,nt,nt,nt,nt,nt,nt,
CCOc1ccc(N(C(=O)Cn2nnc3ccccc32)C(C(=O)NC(C)(C)CC)c2cccn2C)cc1 (stereo not given),i,i,i,i,i,nt,nt,nt,nt,nt,nt,
C/C(=N\NC(=S)NC(C)C)c1ccccc1OC(F)F,i,i,i,-8.85*,i,nt,nt,nt,nt,i,i,TRPC4 spec 2=i;TRPC4 spec=i;HEK293 MPD ctr 2-1=i;HEK293 MPD ctr-1=i
Cc1ccn2c(NC(=O)C(C)(C)Oc3ccc(Cl)cc3)c(-c3cccs3)nc2c1,i,i,i,-8.79*,i,-120.0%*,i,-26.0%*,87.5%*,58.0%*,i,
